Reference: ChEMBL document CHEMBL1141042, “Correlation of cytotoxic activity of betulinines and their hydroxy analogues” (Bioorg Med Chem Lett, 2005)

Tests used:
Type in all cases: functional, cell-based
HT-29 = experiment: Concentration required to kill 50 % of human colon cancer cell line HT-29
Summary of the method: (§1)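 MTT assay. Cells at 2500–30,000/well were preincubated 24 h at 37 C, 5% CO2. Fourfold dilutions of compound in 10% DMSO were added, in duplicate, and exposure ran 72 h at 37 C. MTT was then added for 1–4 h, formazan was dissolved in 10% SDS (pH 5.5) overnight, and OD was read at 540 nm. Survival was calculated versus control wells, with IC50 from dose–response curves.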

K562 [1] = experiment: Concentration required to kill 50 % of human chronic myelogenous leukemia cell line K562; summary of the method: as §1
K562 [2] = experiment: Concentration required to kill 50 % of human paclitaxel-resistant subline of K562 cells (K-562-Tax); summary of the method: as §1
PC-3 = experiment: Concentration required to kill 50 % of human prostate cancer PC3 cells; summary of the method: as §1
CCRF-CEM = experiment: Concentration required to kill 50 % of human T-lymphoblastic leukemia cell line (CEM); summary of the method: as §1
SK-MEL-2 = experiment: Concentration required to kill 50 % of human melanoma SK-MEL2 cells; summary of the method: as §1
[3] = Homo sapiens, HT-29, read-out: IC50
[4] = Homo sapiens, K562, read-out: IC50
[5] = Homo sapiens, PC-3, read-out: IC50
[6] = Homo sapiens, CCRF-CEM, read-out: IC50
[7] = Homo sapiens, SK-MEL-2, read-out: IC50

Row | SMILES | IC50 (HT-29; ht-29) | IC50 (K562 [1]; k562) | IC50 (K562 [2]; k562) | IC50 (PC-3; pc-3) | IC50 (CCRF-CEM; ccrf-cem) | IC50 (SK-MEL-2; sk-mel-2) | IC50 (HT-29; [3]) | IC50 (K562 [1]; [4]) | IC50 (K562 [2]; [4]) | IC50 (PC-3; [5]) | IC50 (CCRF-CEM; [6]) | IC50 (SK-MEL-2; [7])
1 | CC(=O)O[C@H]1CC[C@@]2(C)C(CC[C@]3(C)C2CCC2C4=C(C(C)C)C(=O)C[C@]4(C(=O)OCc4ccccc4)CC[C@]23C)C1(C)C (some centres not stated) | 250 uM l-1 | 245 uM l-1 | 250 uM l-1 | 250 uM l-1 | 250 uM l-1 | 250 uM l-1 |  |  |  |  |  | 
2 | CC(=O)OC[C@@]12CC[C@]3(C)C(CCC4[C@@]5(C)CC[C@H](OC(=O)CCl)C(C)(C)C5CC[C@]43C)C1=C(C(C)C)C(=O)OC2=O (some centres not stated) | 216 uM l-1 | 181 uM l-1 | 220 uM l-1 | 250 uM l-1 | 162 uM l-1 | 121 uM l-1 |  |  |  |  |  | 
3 | CC(C)C1=C2C3CCC4[C@@]5(C)CC[C@H](O)C(C)(C)C5CC[C@@]4(C)[C@]3(C)CC[C@@]2(C(=O)OCc2ccccc2)CC1=O (some centres not stated) |  |  |  |  |  | 156 uM l-1 | 21 µM | 27 µM | 28 µM | 37 µM | 26 µM | 
4 | C=C(C)[C@@H]1CC[C@]2(CO)CC[C@]3(C)[C@H](CC[C@@H]4[C@@]5(C)CC[C@H](O)C(C)(C)[C@@H]5CC[C@]43C)[C@@H]12 [BETULIN] | > 250 uM l-1 | > 250 uM l-1 | > 250 uM l-1 | > 250 uM l-1 | > 250 uM l-1 | > 250 uM l-1 |  |  |  |  |  | 
5 | COC(=O)[C@@]12CC[C@]3(C)C(CCC4[C@@]5(C)CC[C@H](OC(C)=O)C(C)(C)C5CC[C@]43C)C1=C(C(C)C)C(=O)C2=O (some centres not stated) |  |  |  |  |  |  | 33 µM | 29 µM | 36 µM | 34 µM | 16 µM | 87 µM
6 | CC(=O)OC[C@@]12CC[C@]3(C)C(CCC4[C@@]5(C)CC[C@H](O)C(C)(C)C5CC[C@]43C)C1=C(C(C)C)C(=O)C2 (some centres not stated) |  |  |  | 163 uM l-1 | 250 uM l-1 |  | 93 µM | 39 µM | 59 µM |  |  | 85 µM
7 | CCOC(=O)[C@@]12CC[C@]3(C)C(CCC4[C@@]5(C)CC[C@H](OC(C)=O)C(C)(C)C5CC[C@]43C)C1=C(C(C)C)C(=O)C2 (some centres not stated) | 224 uM l-1 |  | 206 uM l-1 | 244 uM l-1 | 102 uM l-1 | 216 uM l-1 |  | 59 µM |  |  |  | 
8 | C=C1CC[C@]2(C)C(CCC3[C@@]4(C)CC[C@H](OC(C)=O)C(C)(C)C4CC[C@]32C)C1=O (some centres not stated) | 129 uM l-1 |  |  | 143 uM l-1 | > 250 uM l-1 |  |  | 0.4 µM | 1.1 µM |  |  | 2.1 µM
9 | CC(=O)OC[C@@]12CC[C@]3(C)C(CCC4[C@@]5(C)CC[C@H](OC(=O)CCl)C(C)(C)C5CC[C@]43C)C1=C(C(C)C)C(=O)C2 (some centres not stated) | 110 uM l-1 | 110 uM l-1 |  | 242 uM l-1 |  | 229 uM l-1 |  |  | 97 µM |  | 44 µM | 
10 | CC(=O)OC[C@@]12CC[C@]3(C)C(CCC4[C@@]5(C)CC[C@H](OC(C)=O)C(C)(C)C5CC[C@]43C)C1=C(C(C)C)C(=O)C2 (some centres not stated) | > 250 uM l-1 | > 250 uM l-1 | > 250 uM l-1 | > 250 uM l-1 | > 250 uM l-1 | > 250 uM l-1 |  |  |  |  |  | 
11 | CC(=O)O[C@H]1CC[C@@]2(C)C(CC[C@]3(C)C2CCC2C4=C(C(C)C)C(=O)C[C@]4(C(=O)O)CC[C@]23C)C1(C)C (some centres not stated) | 149 uM l-1 | > 250 uM l-1 | > 250 uM l-1 | 117 uM l-1 | > 250 uM l-1 | 128 uM l-1 |  |  |  |  |  | 
12 | CCOC(=O)[C@@]12CC[C@]3(C)C(CCC4[C@@]5(C)CC[C@H](O)C(C)(C)C5CC[C@]43C)C1=C(C(C)C)C(=O)C2=O (some centres not stated) | 176 uM l-1 | 239 uM l-1 |  | 165 uM l-1 | 210 uM l-1 | 140 uM l-1 |  |  | 85 µM |  |  | 
13 | CC(C)C1=C2C3CCC4[C@@]5(C)CC[C@H](O)C(C)(C)C5CC[C@@]4(C)[C@]3(C)CC[C@@]2(CO)CC1=O (some centres not stated) | > 250 uM l-1 | > 250 uM l-1 | > 250 uM l-1 | > 250 uM l-1 | > 250 uM l-1 | > 250 uM l-1 |  |  |  |  |  | 
14 | COC(=O)[C@@]12CC[C@]3(C)C(CCC4[C@@]5(C)CC[C@H](O)C(C)(C)C5CC[C@]43C)C1=C(C(C)C)C(=O)C2 (some centres not stated) |  |  |  |  |  |  | 38 µM | 38 µM | 36 µM | 38 µM | 26 µM | 80 µM
15 | CC(=O)O[C@H]1CC[C@@]2(C)C(CC[C@]3(C)C2CCC2C4=C(C(C)C)C(=O)C[C@]4(CO)CC[C@]23C)C1(C)C (some centres not stated) |  |  |  |  |  |  | 33 µM | 37 µM | 35 µM | 39 µM | 28 µM | 84 µM
16 | CCOC(=O)[C@@]12CC[C@]3(C)C(CCC4[C@@]5(C)CC[C@H](O)C(C)(C)C5CC[C@]43C)C1=C(C(C)C)C(=O)C2 (some centres not stated) |  |  |  |  |  |  | 13 µM | 17 µM | 19 µM | 33 µM | 18 µM | 80 µM
17 | CCOC(=O)[C@@]12CC[C@]3(C)C(CCC4[C@@]5(C)CC[C@H](OC(C)=O)C(C)(C)C5CC[C@]43C)C1=C(C(C)C)C(=O)C2=O (some centres not stated) |  |  | 130 uM l-1 |  |  | 148 uM l-1 | 93 µM | 59 µM |  | 87 µM | 38 µM | 
18 | COC(=O)[C@@]12CC[C@]3(C)C(CCC4[C@@]5(C)CC[C@H](OC(C)=O)C(C)(C)C5CC[C@]43C)C1=C(C(C)C)C(=O)C2 (some centres not stated) | 149 uM l-1 |  |  | 246 uM l-1 |  | 165 uM l-1 |  | 34 µM | 96 µM |  | 44 µM | 
19 | CC(C)C1=C2C3CCC4[C@@]5(C)CC[C@H](O)C(C)(C)C5CC[C@@]4(C)[C@]3(C)CC[C@@]2(C(=O)O)CC1=O (some centres not stated) |  |  |  |  |  | 160 uM l-1 | 33 µM | 30 µM | 34 µM | 40 µM | 29 µM | 
20 | CC(=O)OC[C@@]12CC[C@]3(C)C(CCC4[C@@]5(C)CC[C@H](OC(=O)CCl)C(C)(C)C5CC[C@]43C)C1=C(C(C)C)C(=O)C2=O (some centres not stated) | > 250 uM l-1 | 231 uM l-1 | > 250 uM l-1 | 208 uM l-1 | 242 uM l-1 | 170 uM l-1 |  |  |  |  |  | 
21 | COC(=O)[C@@]12CC[C@]3(C)C(CCC4[C@@]5(C)CC[C@H](O)C(C)(C)C5CC[C@]43C)C1=C(C(C)C)C(=O)C2=O (some centres not stated) |  |  |  |  |  | 138 uM l-1 | 54 µM | 35 µM | 46 µM | 72 µM | 44 µM | 
22 | CC(=O)OC[C@@]1(C(=O)O)CC[C@]2(C)C(CCC3[C@@]4(C)CC[C@H](OC(=O)CCl)C(C)(C)C4CC[C@]32C)C1=O (some centres not stated) |  |  |  |  |  |  | 3.6 µM | 0.2 µM | 0.4 µM | 2.3 µM | 1 µM | 1.3 µM
